What was measured:
[1] = biological target: T1, Cyclin-dependent kinase 1 (Homo sapiens, UniProt P06493); assay: Inhibition of cyclin-dependent kinase 1 (CDK1) (Not active)
[2] = biological target: T1, Cyclin-dependent kinase 1; assay: Inhibitory activity against cyclin-dependent kinase 1 (CDK1) was determined
[3] = Inhibition of human bladder carcinoma T24 cell proliferation; type: functional, cell-based, T-24
Procedure, shortened: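 T24 cells seeded 1.5 x 10^3/well, attached overnight (16-18h), washed with serum-free medium, exposed to serial drug dilutions 4-5 days (≥2-3 control divisions); duplicates per concentration. Fixed 3.3% glutaraldehyde, methylene blue 0.05% stain, eluted 3% HCl, OD 665nm.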

[4] = biological target: T2, Epidermal growth factor receptor (Homo sapiens, UniProt P00533); assay: Inhibit of epidermal growth factor receptor (EGFR)
[5] = biological target: cAMP-dependent protein kinase (PKA) (Homo sapiens, UniProt P22694+P17612+P22612); assay: Inhibition of Protein kinase A; type: protein assay
[6] = biological target: Protein kinase C alpha type (Homo sapiens, UniProt P17252); assay: Inhibition of Protein kinase C alpha
[7] = biological target: T2, Epidermal growth factor receptor; assay: Inhibition of epidermal growth factor receptor (EGFR) (inactive)

T2 sequence (P00533 whole entry): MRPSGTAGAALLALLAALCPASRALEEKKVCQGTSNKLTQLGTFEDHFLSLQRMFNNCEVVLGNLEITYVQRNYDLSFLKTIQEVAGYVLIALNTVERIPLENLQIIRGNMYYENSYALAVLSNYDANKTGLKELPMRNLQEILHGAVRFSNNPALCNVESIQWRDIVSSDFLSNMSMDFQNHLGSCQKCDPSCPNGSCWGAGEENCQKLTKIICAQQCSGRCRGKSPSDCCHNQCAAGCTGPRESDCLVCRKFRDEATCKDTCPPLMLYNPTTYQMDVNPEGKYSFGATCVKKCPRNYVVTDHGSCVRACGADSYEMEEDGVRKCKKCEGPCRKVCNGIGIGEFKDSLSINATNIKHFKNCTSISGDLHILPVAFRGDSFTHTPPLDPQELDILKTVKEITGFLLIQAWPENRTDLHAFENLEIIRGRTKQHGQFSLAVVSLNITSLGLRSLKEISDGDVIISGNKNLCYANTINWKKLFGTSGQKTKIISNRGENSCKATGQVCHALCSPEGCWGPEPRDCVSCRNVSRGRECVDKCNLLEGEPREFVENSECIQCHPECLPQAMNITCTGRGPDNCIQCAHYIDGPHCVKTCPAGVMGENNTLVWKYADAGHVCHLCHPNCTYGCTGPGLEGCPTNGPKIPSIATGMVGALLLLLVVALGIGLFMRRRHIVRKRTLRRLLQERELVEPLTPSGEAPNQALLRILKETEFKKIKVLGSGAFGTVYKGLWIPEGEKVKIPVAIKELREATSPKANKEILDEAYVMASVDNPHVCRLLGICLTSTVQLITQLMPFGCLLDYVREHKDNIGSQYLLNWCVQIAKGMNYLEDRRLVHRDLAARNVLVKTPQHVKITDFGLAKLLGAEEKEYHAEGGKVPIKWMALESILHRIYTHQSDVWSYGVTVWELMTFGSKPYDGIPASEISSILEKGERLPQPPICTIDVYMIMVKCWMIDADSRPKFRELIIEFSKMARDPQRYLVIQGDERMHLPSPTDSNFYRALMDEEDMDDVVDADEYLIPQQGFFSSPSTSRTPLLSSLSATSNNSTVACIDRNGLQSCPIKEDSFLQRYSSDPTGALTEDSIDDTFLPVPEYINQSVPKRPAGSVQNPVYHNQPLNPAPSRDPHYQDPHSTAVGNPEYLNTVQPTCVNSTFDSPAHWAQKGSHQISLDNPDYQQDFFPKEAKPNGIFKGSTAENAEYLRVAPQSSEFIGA
T1 sequence (P06493 whole entry): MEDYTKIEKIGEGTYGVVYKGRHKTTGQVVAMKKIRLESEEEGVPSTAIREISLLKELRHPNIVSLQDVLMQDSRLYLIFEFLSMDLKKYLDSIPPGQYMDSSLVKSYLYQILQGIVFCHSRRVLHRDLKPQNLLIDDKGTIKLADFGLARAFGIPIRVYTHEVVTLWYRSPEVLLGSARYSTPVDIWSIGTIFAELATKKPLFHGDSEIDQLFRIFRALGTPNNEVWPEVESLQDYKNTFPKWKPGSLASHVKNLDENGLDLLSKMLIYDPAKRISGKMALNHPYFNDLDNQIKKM

IC50 [2] | Compound | other results
– | CCn1cnc2c(Nc3cccc(C#N)c3)nc(NCCO)nc21 | IC50 [1]: Not Active
0.031 µM | CCn1cnc2c(Nc3ccc(F)cc3)nc(N[C@H]3CC[C@H](N)CC3)nc21 | –
0.44 µM | CCn1cnc2c(Nc3cccc(F)c3)nc(NCCO)nc21 | –
0.028 µM | CCn1cnc2c(Nc3cccc(C#N)c3)nc(N[C@H]3CC[C@H](O)CC3)nc21 | –
0.34 µM | CCn1cnc2c(Nc3cccc(OC)c3)nc(N[C@H]3CC[C@@H](N)CC3)nc21 | –
0.15 µM | CCn1cnc2c(Nc3ccc(F)cc3)nc(N[C@@H]3CCCC[C@@H]3N)nc21 | –
0.7 µM | CCn1cnc2c(Nc3cccc(C(F)(F)F)c3)nc(NCCN)nc21 | –
0.35 µM | CCn1cnc2c(Nc3cccc(F)c3)nc(N[C@H]3CC[C@@H](N)CC3)nc21 | –
0.14 µM | CCn1cnc2c(Nc3cccc(C(F)(F)F)c3)nc(N[C@H]3CC[C@H](N)CC3)nc21 | –
0.1 µM | CCn1cnc2c(Nc3ccc(F)cc3)nc(N[C@H]3CC[C@@H](N)CC3)nc21 | –
0.08 µM | CCn1cnc2c(Nc3cccc(Cl)c3)nc(NCCN)nc21 | IC50 ([3]; Homo sapiens, T-24): 3.16 µM; IC50 [4]: > 100 µM; IC50 [5]: 180 µM; IC50 [6]: 31.5 µM
0.25 µM | CCn1cnc2c(Nc3cccc(F)c3)nc(N[C@@H]3CCCC[C@@H]3N)nc21 | –
0.29 µM | CCn1cnc2c(Nc3cccc(C(F)(F)F)c3)nc(N[C@H]3CC[C@@H](N)CC3)nc21 | –
0.032 µM | CCn1cnc2c(Nc3cccc(F)c3)nc(N[C@H]3CC[C@H](O)CC3)nc21 | –
0.04 µM | CCn1cnc2c(Nc3ccc(F)cc3)nc(N[C@H]3CC[C@H](O)CC3)nc21 | –
0.23 µM | CCn1cnc2c(Nc3cccc(OC)c3)nc(N[C@@H]3CCCC[C@@H]3N)nc21 | –
0.56 µM | CCn1cnc2c(Nc3cccc(C#N)c3)nc(NCCN)nc21 | –
0.45 µM | CCn1cnc2c(Nc3ccc(F)cc3)nc(NCCN)nc21 [listing 1 of 2 here] | –
0.039 µM | CCn1cnc2c(Nc3cccc(Cl)c3)nc(N3CCCCC3CO)nc21 (stereo not drawn) | IC50 ([3]; Homo sapiens, T-24): 3.65 µM
0.31 µM | CCn1cnc2c(Nc3cccc(C(F)(F)F)c3)nc(N[C@@H]3CCCC[C@@H]3N)nc21 | –
0.16 µM | CCn1cnc2c(Nc3cccc(OC)c3)nc(N[C@H]3CC[C@H](N)CC3)nc21 | –
0.35 µM | CCn1cnc2c(Nc3cccc(C#N)c3)nc(N[C@H]3CC[C@@H](N)CC3)nc21 | –
– | CCn1cnc2c(Nc3cccc(Cl)c3)nc(N[C@H]3CC[C@@H](O)CC3)nc21 | IC50 ([3]; Homo sapiens, T-24): 0.83 µM

IC50 [2] | Compound | other results
0.03 µM | CCn1cnc2c(Nc3cccc(Cl)c3)nc(N[C@H]3CC[C@H](O)CC3)nc21 | –
0.35 µM | CCn1cnc2c(Nc3cccc(C#N)c3)nc(N[C@@H]3CCCC[C@@H]3N)nc21 | –
– | CCn1cnc2c(Nc3cccc(C(F)(F)F)c3)nc(NCCO)nc21 | IC50 [1]: Not Active
0.15 µM | CCn1cnc2c(Nc3cccc(F)c3)nc(N[C@H]3CC[C@H](N)CC3)nc21 | –
0.55 µM | CCn1cnc2c(Nc3cccc(OC)c3)nc(NCCN)nc21 | IC50 ([3]; Homo sapiens, T-24): 9.9 µM
0.08 µM | CCn1cnc2c(Nc3cccc(Cl)c3)nc(N3CCC[C@@H]3CO)nc21 | IC50 [7]: Not Active; IC50 ([3]; Homo sapiens, T-24): 6.71 µM; IC50 [5]: > 500 µM; IC50 [6]: 38.5 µM
0.33 µM | CCn1cnc2c(Nc3cccc(Cl)c3)nc(NCCO)nc21 | IC50 ([3]; Homo sapiens, T-24): 17.5 µM
0.38 µM | CCn1cnc2c(Nc3ccc(F)cc3)nc(NCCO)nc21 | –
0.039 µM | CCn1cnc2c(Nc3cccc(Cl)c3)nc(N[C@H]3CC[C@H](N)CC3)nc21 | –
0.09 µM | CCn1cnc2c(Nc3cccc(OC)c3)nc(N[C@H]3CC[C@H](O)CC3)nc21 | –
0.028 µM | CCn1cnc2c(Nc3cccc(C(F)(F)F)c3)nc(N[C@H]3CC[C@H](O)CC3)nc21 | –
0.12 µM | CCn1cnc2c(Nc3cccc(Cl)c3)nc(N[C@H]3CCC[C@@H](N)C3)nc21 | IC50 ([3]; Homo sapiens, T-24): 1.5 µM; IC50 [5]: 150 µM; IC50 [6]: 6 µM
0.041 µM | CCn1cnc2c(Nc3cccc(Cl)c3)nc(N3CCC[C@@H]3CN)nc21 | IC50 ([3]; Homo sapiens, T-24): 2.35 µM
0.55 µM | CCn1cnc2c(Nc3ccc(OC)cc3)nc(NCCN)nc21 | –
1 µM | CCn1cnc2c(Nc3cccc(OC)c3)nc(NCCO)nc21 | –
0.085 µM | CCn1cnc2c(Nc3cccc(C#N)c3)nc(N[C@H]3CC[C@H](N)CC3)nc21 | –
0.6 µM | CCn1cnc2c(Nc3cccc(F)c3)nc(NCCN)nc21 [listing 1 of 2 here] | –
0.7 µM | CCn1cnc2c(Nc3cccc(C(F)(F)F)c3)nc(NCCN)nc21.Cl | IC50 ([3]; Homo sapiens, T-24): 6.08 µM; IC50 [4]: > 10 µM; IC50 [5]: 500 µM; IC50 [6]: 50 µM
0.6 µM | CCn1cnc2c(Nc3cccc(F)c3)nc(NCCN)nc21 [listing 2 of 2 here] | IC50 ([3]; Homo sapiens, T-24): 6.5 µM
0.45 µM | CCn1cnc2c(Nc3ccc(F)cc3)nc(NCCN)nc21 [listing 2 of 2 here] | IC50 ([3]; Homo sapiens, T-24): 8.3 µM
0.56 µM | CCn1cnc2c(Nc3cccc(C#N)c3)nc(NCCN)nc21.Cl | IC50 ([3]; Homo sapiens, T-24): 5.24 µM; IC50 [4]: > 10 µM; IC50 [5]: > 500 µM; IC50 [6]: 78 µM
0.14 µM | CCn1cnc2c(Nc3cccc(Cl)c3)nc(N[C@H]3CC[C@@H](N)CC3)nc21 (stereo in doubt) | –
0.039 µM | CCn1cnc2c(Nc3cccc(Cl)c3)nc(N[C@H]3CC[C@@H](N)CC3)nc21 (stereo in doubt; 15) | IC50 ([3]; Homo sapiens, T-24): 0.54 µM

Compound | IC50 [2] | other results
CCn1cnc2c(Nc3cccc(Cl)c3)nc(N[C@@H]3CCCC[C@@H]3N)nc21 (stereo in doubt) | 0.031 µM | –
CCn1cnc2c(Nc3cccc(Cl)c3)nc(N[C@@H]3CCCC[C@@H]3N)nc21 (stereo in doubt; 12) | 0.11 µM | IC50 ([3]; t-24): 1.35 µM; IC50 [4]: 2 µM; IC50 [5]: 335 µM; IC50 [6]: 30 µM
CCn1cnc2c(Nc3cccc(Cl)c3)nc(N[C@@H]3CCCC[C@@H]3N)nc21 (stereo in doubt; 13) | 0.025 µM | IC50 ([3]; t-24): 0.48 µM; IC50 [4]: 5.1 µM; IC50 [5]: 150 µM; IC50 [6]: 13.5 µM
